# High-throughput results deposited in PubChem by Broad Institute.
# The full list was thinned out, with hits kept by preference.
# INS-1E ATP HTS = protection of INS-1E cells from cytokine death, primary screen, ATP luminescence, single point. protection from cytokine-induced ATP loss, % at 10 µM. AID 488910, 2010. INS-1E cytokine-induced death, 48 h; normalised: neutral wells 0, positive control 100. 0.1% of 20,000 active;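 active means mean replicate protection from cytokine-induced ATP loss at least 50% and at least 75% of replicates each reaching 50%; inconclusive means meets only one of the two criteria, mean or replicate share; inactive means fails both the mean and replicate share criteria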
#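 Assay system: INS-1E rat cells / Quantity: 8000 cells per well / Medium: RPMI without phenol red, 5% FBS / Probe or stimulus: three-cytokine cocktail (IFN-γ, TNF-α, IL-1β) / Dosing: one compound concentration, pin transfer / Timing: 48 h co-treatment, 10 min post-lysis read / Technique: CellTiter-Glo luminescence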
# YB-1 expression = inhibitors of YB-1 gene expression, primary screen, cell-based, fluorescence | U2OS, qRT-PCR YB-1 vs CDIP delta delta Cp, 16 h; hits give high values; zero = DMSO, each unit about twofold | delta delta Cp (YB-1 minus CDIP) (no concentration beside the values) | 0.37% of 30,000 active | AID 434959, 2010;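 active means delta delta Cp rounded down to an integer at or above 3, about 3 SD of DMSO wells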;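 further: higher means less YB-1 transcript or more CDIP transcript relative to DMSO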
# T cruzi HTS = inhibitors of intracellular Trypanosoma cruzi, primary screen, cell-based, plate reader, single point, set 2; intracellular Trypanosoma cruzi in host cells; activity score (inhibition), % at 5.01 µM; 4.9% of 22,000 active; in the data active means activity score above about 55%; inconclusive means no clear call, values can overlap the other calls;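 further: parasites and compound incubated about four days before reading; 0% = median of neutral control wells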
# The depositor's hits bear a star; ? = inconclusive; . = not tested or not shown.
SMILES,INS-1E ATP HTS,YB-1 expression,T cruzi HTS
Cc1ccc(S(=O)(=O)Nc2ccc3c(c2)C(=O)N([C@H](C)CO)C[C@H](C)[C@H](CN(C)S(=O)(=O)c2ccc(Cl)cc2)OCCCC[C@@H](C)O3)cc1,-35,-0.041,?
COc1cc2c(c(OC)c1OC)c(=O)c1ccccc1n2C,.,0.0088,.
C[C@H]1CN([C@@H](C)CO)C(=O)c2cccc(NC(=O)c3ccncc3)c2O[C@H]1CN(C)Cc1ccc(C(=O)O)cc1,13,0.16,-30
C[C@H](CO)N1C[C@H](C)[C@@H](CN(C)S(=O)(=O)c2ccc(-c3ccccc3)cc2)OCc2cnnn2CCCC1=O,.,-0.26,80*
C[C@@H]1CCCCO[C@H](CN(C)S(=O)(=O)c2cccs2)[C@@H](C)CN([C@H](C)CO)C(=O)c2cc(NC(=O)Nc3ccc4c(c3)OCO4)ccc2O1,0,0.22,-15
[N-]=[N+]=NCc1ccccc1C[C@]1(C(=O)NCC(O)CO)N=C(c2ccc(OCCCO)cc2)O[C@H]1c1ccccc1 (stereo partly drawn),.,0.6,.
C[C@H]1CN([C@@H](C)CO)C(=O)c2cc(NS(=O)(=O)c3cccs3)ccc2O[C@H]1CN(C)Cc1ccccc1,-5,-0.022,6
CCC(C)CCCCCCCCC1CC(=O)NC(CCC(N)=O)C(=O)NC(CC(C)C)C(=O)NC(CC(C)C)C(=O)NC(C(C)C)C(=O)NC(CC(=O)O)C(=O)NC(CC(C)C)C(=O)NC(C(C)C)C(=O)O1 (stereo not drawn),.,0.91,.
COc1ccc(N=C(CCCN2C(=O)c3ccccc3C2=O)C2=C(O)CC(C)(C)CC2=O)cc1,.,-0.037,.
C[C@@H]1CN([C@@H](C)CO)C(=O)c2cccc(NC(=O)Nc3ccc(F)cc3)c2O[C@H]1CN(C)Cc1ccc(C(=O)Nc2ccccc2N)cc1,2,-0.079,73*
C[C@@H]1CN([C@H](C)CO)C(=O)Cc2cc(NC(=O)Nc3cccc4ccccc34)ccc2O[C@@H]1CN(C)Cc1ccc2c(c1)OCO2,-34,0.22,71*
Cc1noc(C)c1S(=O)(=O)Nc1ccc2c(c1)C(=O)N([C@H](C)CO)C[C@H](C)[C@@H](CN(C)Cc1ccc(Cl)c(Cl)c1)O2,-10,-0.026,63*
C[C@H]1CN([C@@H](C)CO)C(=O)Cc2cc(NC(=O)Nc3ccc4c(c3)OCO4)ccc2O[C@H]1CN(C)Cc1ccc(C(F)(F)F)cc1,-32,0.18,68*
COc1ccc(NC(=O)N(C)C[C@@H]2Oc3ncc(-c4ccc(OC)cc4)cc3C(=O)N([C@H](C)CO)C[C@@H]2C)cc1,.,-0.89,29
Cc1ccc(C(=O)Oc2cc(C)cc(OC(=O)c3ccc(C)cc3)c2)cc1,.,0.23,.
CC1(C)CC(N=Cc2ccco2)CC(C)(C)N1,.,-0.3,.
COc1ccc(CN(C)C[C@@H]2Oc3ccc(NS(=O)(=O)c4ccc(C)cc4)cc3CC(=O)N([C@H](C)CO)C[C@H]2C)cc1,8,-0.023,68*
Cc1ccc(S(=O)(=O)Nc2cccc3c2O[C@H](CN(C)Cc2ccc(C(=O)Nc4ccccc4N)cc2)[C@@H](C)CN([C@@H](C)CO)C3=O)cc1,0,-0.18,44
O=c1[nH]nc(SCc2ccccc2)n1-c1ccc(OCc2ccccc2)cc1,.,-0.036,.
Cc1noc(C)c1S(=O)(=O)N(C)C[C@H]1OCCCC[C@@H](C)Oc2ccc(NC(=O)Nc3ccc(C(F)(F)F)cc3)cc2C(=O)N([C@H](C)CO)C[C@@H]1C,-23,0.31,70*
C[C@@H]1CN([C@H](C)CO)C(=O)c2cccc(NS(=O)(=O)c3ccccc3)c2O[C@H]1CN(C)Cc1ccc(C(=O)Nc2ccccc2N)cc1,-10,0.062,47
C[C@@H]1CN([C@H](C)CO)C(=O)c2cccc(NS(=O)(=O)c3ccc(Cl)cc3)c2O[C@@H]1CN(C)C(=O)Nc1ccc(C(F)(F)F)cc1,-33,-0.16,2
COc1ccc(S(=O)(=O)Nc2ccc3c(c2)C(=O)N([C@H](C)CO)C[C@@H](C)[C@@H](CN(C)Cc2ccc(Oc4ccccc4)cc2)O3)cc1,-14,-0.42,-12
C[C@@H]1CN([C@H](C)CO)C(=O)c2cccc(NC(=O)Nc3ccc(F)cc3)c2O[C@H]1CN(C)Cc1ccc(-c2ccccc2)cc1,0,-0.8,-13
O=S(=O)(CCSc1nccc(-c2ccc(Cl)cc2)n1)c1ccc(Cl)cc1,.,0.0049,.
SMILES,INS-1E ATP HTS,YB-1 expression,T cruzi HTS
C[C@H]1CN([C@@H](C)CO)C(=O)Cc2cc(NC(=O)Nc3ccc(F)cc3)ccc2O[C@H]1CN(C)Cc1ccc(C(=O)Nc2ccccc2N)cc1,-6,-0.71,56*
Cc1ccc(S(=O)(=O)Nc2cccc3c2O[C@H](CN(C)Cc2ccc(-c4ccccc4)cc2)[C@@H](C)CN([C@H](C)CO)C3=O)cc1,-4,-0.036,47
O=C(CCCCCCC(=O)Nc1ccccc1O)N/N=C\c1ccc2ccccc2n1,4,-0.22,12
O=C(N/N=C/c1cccs1)c1ccccc1O,-18,-0.079,-14
O=C1C(Nc2ccccc2)=CC(=O)c2ncccc21,.,3.1*,.
CCCc1nc2c(o1)N(C(=O)OCC)C(N)=C(C#N)C21CCNCC1,.,-0.15,.
